Read-outs that look alike come from different tables or passages of the source.
How the values were obtained:
[1] = system: StaC-10x; assay: Isothermal titration calorimetry, FAD binding to StaC-10x; conditions: StaC-10x versus RebC
In short: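 It was used as isolated at ~33% FAD occupancy, because on-column KBr/urea stripping left the protein non-elutable. Concentration by BioRad protein assay against BSA standard. FAD titrated by ITC, two runs. Single-site Kb converted to an approximate Kd.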

[2] = target: RebC-10x (Lentzea aerocolonigenes, UniProt Q8KI25, A231S/E36D/F216V/G48S/Q117A/Q37A/R239N/R46K/T241V/T38G); assay: Isothermal titration calorimetry of FAD with FAD-free; assay type: binding
[3] = target: T1, StaC (Streptomyces sp. TP-A0274, UniProt A3KBE8); assay: Isothermal titration calorimetry of FAD with FAD-free; assay type: binding
T1 sequence (A3KBE8 1-545): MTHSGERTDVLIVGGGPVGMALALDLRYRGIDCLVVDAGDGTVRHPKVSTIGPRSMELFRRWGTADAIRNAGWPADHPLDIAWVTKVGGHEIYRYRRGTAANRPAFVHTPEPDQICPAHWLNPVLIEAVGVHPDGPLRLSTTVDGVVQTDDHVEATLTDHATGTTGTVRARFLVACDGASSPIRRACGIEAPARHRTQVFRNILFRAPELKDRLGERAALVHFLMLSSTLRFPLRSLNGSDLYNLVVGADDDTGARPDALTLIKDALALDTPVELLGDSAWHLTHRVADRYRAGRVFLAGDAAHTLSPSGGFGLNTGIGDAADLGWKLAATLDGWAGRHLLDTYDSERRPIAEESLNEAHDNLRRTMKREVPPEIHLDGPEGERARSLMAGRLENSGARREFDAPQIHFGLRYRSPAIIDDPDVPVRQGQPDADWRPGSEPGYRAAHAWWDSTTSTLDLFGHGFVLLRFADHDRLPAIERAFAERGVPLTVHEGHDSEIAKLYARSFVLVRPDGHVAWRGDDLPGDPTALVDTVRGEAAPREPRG
In short: (§1)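 Recombinant His-tagged protein was expressed in Rosetta 2 (DE3) pLysS E. coli without added riboflavin (0.1 mM IPTG, 21°C, ~20 h). It was Ni(II)-affinity purified and gel-filtered on Superdex-200. The protein isolates free of FAD, so no stripping step was used. Concentration by A280 using theoretical extinction coefficient. FAD titrated by MicroCal ITC, at least triplicate runs. Single-site Kb converted to Kd.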

[4] = target: T2, RebC (Lentzea aerocolonigenes, UniProt Q8KI25); assay type: binding
T2 sequence (Q8KI25 1-529): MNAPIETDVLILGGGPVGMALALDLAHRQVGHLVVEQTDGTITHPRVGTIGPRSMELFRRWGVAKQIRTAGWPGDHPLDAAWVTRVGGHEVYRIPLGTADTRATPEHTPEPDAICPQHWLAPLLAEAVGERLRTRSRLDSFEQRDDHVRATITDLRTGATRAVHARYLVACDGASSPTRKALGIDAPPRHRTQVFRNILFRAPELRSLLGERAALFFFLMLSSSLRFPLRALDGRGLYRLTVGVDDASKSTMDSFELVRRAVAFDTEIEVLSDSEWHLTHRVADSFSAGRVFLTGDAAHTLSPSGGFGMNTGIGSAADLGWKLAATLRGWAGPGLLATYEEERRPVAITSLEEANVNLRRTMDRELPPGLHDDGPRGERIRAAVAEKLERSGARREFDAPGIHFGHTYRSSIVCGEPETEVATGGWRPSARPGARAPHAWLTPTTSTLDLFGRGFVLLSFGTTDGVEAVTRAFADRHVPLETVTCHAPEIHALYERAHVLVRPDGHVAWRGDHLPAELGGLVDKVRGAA
In short: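 Control ITC on RebC purified by Ni(II) affinity and Superdex-200 without the KBr/urea wash, retaining ~68% bound FAD. It tests fitting of partially occupied protein, since the fitting software assumes no ligand in the cell before the first injection. FAD titrated, at least triplicate runs. Single-site Kb converted to Kd.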

[5] = target: T3, InkE (Nonomuraea longicatena, UniProt Q27IF2); assay: Isothermal titration calorimetry of FAD with FAD-free; assay type: binding
T3 sequence (Q27IF2 1-525): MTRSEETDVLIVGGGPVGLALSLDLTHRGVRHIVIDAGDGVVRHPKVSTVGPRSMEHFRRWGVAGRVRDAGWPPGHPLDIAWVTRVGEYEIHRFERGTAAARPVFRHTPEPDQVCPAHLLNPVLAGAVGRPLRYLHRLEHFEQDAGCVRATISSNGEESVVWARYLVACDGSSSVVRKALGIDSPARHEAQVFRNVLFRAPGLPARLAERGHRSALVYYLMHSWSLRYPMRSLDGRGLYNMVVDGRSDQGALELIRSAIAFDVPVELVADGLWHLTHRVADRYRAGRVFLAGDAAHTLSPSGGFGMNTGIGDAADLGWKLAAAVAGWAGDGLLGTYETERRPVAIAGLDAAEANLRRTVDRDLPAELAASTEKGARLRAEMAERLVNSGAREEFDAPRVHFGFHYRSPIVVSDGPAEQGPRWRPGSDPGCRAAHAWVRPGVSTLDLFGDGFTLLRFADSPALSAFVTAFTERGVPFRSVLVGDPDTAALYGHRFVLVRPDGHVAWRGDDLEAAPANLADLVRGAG
In short: as §1

[6] = target: T4, AtmC (Actinomadura melliaura, UniProt Q0H2X3); assay: Isothermal titration calorimetry of FAD with FAD-free; assay type: binding
T4 sequence (Q0H2X3 1-534): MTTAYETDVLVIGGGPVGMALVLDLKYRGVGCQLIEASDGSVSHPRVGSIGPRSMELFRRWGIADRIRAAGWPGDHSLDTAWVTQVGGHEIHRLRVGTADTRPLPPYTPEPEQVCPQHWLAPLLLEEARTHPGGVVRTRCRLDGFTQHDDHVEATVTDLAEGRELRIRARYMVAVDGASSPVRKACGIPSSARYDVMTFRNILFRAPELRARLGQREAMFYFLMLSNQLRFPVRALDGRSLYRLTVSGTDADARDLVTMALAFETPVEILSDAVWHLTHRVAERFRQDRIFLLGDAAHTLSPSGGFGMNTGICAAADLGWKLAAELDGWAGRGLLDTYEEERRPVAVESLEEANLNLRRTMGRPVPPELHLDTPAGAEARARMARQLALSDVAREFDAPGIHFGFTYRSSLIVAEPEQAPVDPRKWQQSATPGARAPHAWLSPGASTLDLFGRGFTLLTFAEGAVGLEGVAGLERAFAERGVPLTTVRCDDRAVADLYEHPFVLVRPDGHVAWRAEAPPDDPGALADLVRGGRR
In short: (§2)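 Recombinant His-tagged protein was expressed in Rosetta 2 (DE3) pLysS E. coli (0.1 mM IPTG, 21°C, ~20 h) and captured on Ni(II) resin. Flavin was stripped on-column with 2 M KBr/2 M urea, then the protein was eluted with 200 mM imidazole and gel-filtered on Superdex-200. Concentration by A280 using theoretical extinction coefficient. FAD titrated by MicroCal ITC, at least triplicate runs. Single-site Kb converted to Kd.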

[7] = target: T2, RebC; assay: as above; assay type: binding
In short: as §2

Q: How did the “FAD binding weaker than RebC” value [1] turn out when Cc1cc2nc3c(=O)[nH]c(=O)nc-3n(C[C@H](O)[C@H](O)[C@H](O)COP(=O)(O)OP(=O)(O)OC[C@H]3O[C@@H](n4cnc5c(N)ncnc54)[C@H](O)[C@@H]3O)c2cc1C [FAD] was run?
A: Its value is 30 fold.

Q: With Cc1cc2nc3c(=O)[nH]c(=O)nc-3n(C[C@H](O)[C@H](O)[C@H](O)COP(=O)(O)OP(=O)(O)OC[C@H]3O[C@@H](n4cnc5c(N)ncnc54)[C@H](O)[C@@H]3O)c2cc1C [FAD, flavin adenine dinucleotide] as the compound, how does the Kd [2] read?
A: Its Kd is 600 ± 55 nM.

Q: And the Kd [3]?
A: The Kd was 15000 nM.

Q: And the Kd [4]?
A: Its Kd is 31 nM.

Q: What about the Kd [5] of the same compound?
A: The Kd was 59000 nM.

Q: What about the Kd [6] of the same compound?
A: Its Kd is 73 ± 28 nM.

Q: And the Kd [7]?
A: Its Kd is 20 ± 12 nM.
